Here are results for one compound from ChEMBL document CHEMBL4043073, “Boronic Acid Modifications Enhance the Anti-Influenza A Virus Activities of Novel Quindoline Derivatives” (J Med Chem, 2017).

Active and inactive are the calls of the source. The rule behind the calls is not given here.

Data set [1] in a line: Selectivity index, ratio of CC50 for MDCK cells to IC50 for Influenza A virus (A/Puerto Rico/8/34(H1N1)) infected in MDCK cells assessed as reduction in virus-induced cytopathic effect. The data set is classed as toxicity, cell-based. As to conditions: dog, read-out: Ratio CC50/IC50.
For data set [2], the system named is Influenza A virus. The experiment in a line: Antiviral activity against Influenza A virus (A/Puerto Rico/8/34(H1N1)) infected in A549 cells assessed as reduction in localization of viral NP protein in nucleus at 10 uM preincubated with virus at 37 degC for 1 hr followed by viral adsorption at 4 degC for 1 hr and subsequent infection in A549 cells measured at 2 to 4 hrs post infection by FITC-staining based immunofluorescence microscopic method. The data set is classed as functional, cell-based. The note with it: A/Puerto Rico/8/1934(H1N1). The essentials: (§1)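 PR8 (MOI 1.0) pretreated with 10 μM compound 1 h at 37 °C, adsorbed 1 h at 4 °C, then A549 cells were kept in infecting medium with 10 μM compound. Fixed with 4% paraformaldehyde at 2 or 4 h p.i., permeabilised with Triton X-100 and blocked. Anti-NP plus FITC secondary, confocal imaging; nuclear NP intensity per unit area quantified (n = 30 images).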

For data set [3], the system named is Influenza A virus. Kind of data set: Antiviral activity against Influenza A virus (A/Puerto Rico/8/34(H1N1)) infected in MDCK cells assessed as reduction in virus titer preincubated with virus for 1 hr followed by viral infection measured after 24 hrs by crystal violet staining based plaque assay. The data set is classed as functional, cell-based. The note with it: A/Puerto Rico/8/1934(H1N1). The essentials:
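PR8 (MOI 1.0) preincubated with compound (2.5–10 μM) 1 h at 37 °C, then used to infect MDCK cells. After adsorption, medium with the same compound concentration was added. At 24 h p.i. supernatant virus titer was measured by plaque assay; n = 3.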

For data set [4], the system named is Influenza A virus. Kind of data set: Antiviral activity against Influenza A virus H3N2 strain (A/swine/Minnesota/02719/2009) infected in MDCK cells assessed as reduction in viral HA titer by measuring reduction in chicken RBC […] after 24 hrs by hemagglutination test. The data set is classed as functional, cell-based. The essentials: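 MDCK cells infected at MOI 3.0 (single-cycle) with PR8, Cal09 or swine H3N2 Minnesota, then treated with compound for 24 h. Supernatant HA titers were read by 2-fold serial dilution with an equal volume of 1% chicken RBCs, 60 min at 4 °C. Expressed as percent of untreated-cell HA titer; IC50 derived; n = 4.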

Data set [5] relates to Influenza A virus. Kind of data set: Antiviral activity against Influenza A virus (A/Puerto Rico/8/34(H1N1)) infected in MDCK cells assessed as virus yeild reduction at 10 uM treated during viral adsorption for 1 hr measured at 24 hrs post infection by crystal violet staining based plaque assay. The data set is classed as functional, cell-based. As to conditions: A/Puerto Rico/8/1934(H1N1). The essentials:
(§2)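 Time-of-addition on MDCK cells, PR8 MOI 1.0, 10 μM compound. Three arms: cells pretreated before infection; compound present during adsorption 1 h at 4 °C; or compound added after removal of unadsorbed virus. Virus yield at 24 h p.i. by plaque assay; n = 3.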

In data set [6] the test system is Influenza A virus. Kind of data set: Antiviral activity against Influenza A virus (A/Puerto Rico/8/34(H1N1)) infected in MDCK cells assessed as virus yeild reduction at 10 uM preincubated with cells for 1 hr followed by viral infection for 1 hr measured at 24 hrs post infection by crystal violet staining based plaque assay. The data set is classed as functional, cell-based. The note with it: A/Puerto Rico/8/1934(H1N1). The essentials: as §2

Data set [7] deals with Vero. The experiment in a line: Inhibition of Influenza A virus (A/Puerto Rico/8/34(H1N1)) hemagglutinin expressed in African green monkey Vero cells assessed as reduction in acid-induced syncytium formation preincubated at pH 7 for 15 mins followed by incubation at pH 5 for 10 mins measured after 2 hrs by Hema3Stat Pak-staining based microscopic analysis. The data set is classed as cell-based. As to conditions: Influenza A virus (A/Puerto Rico/8/1934(H1N1)). The essentials:
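Vero cells transfected with PR8 HA plasmid. At 16 h HA was cleaved with 5 μg/mL TPCK-trypsin for 15 min at 37 °C. Cells were preincubated with compound 15 min at 37 °C, then held at pH 5.0 with compound for 10 min at 37 °C. After rinsing, cells were kept 2 h in 10% FBS medium, stained with Hema3Stat Pak and examined for syncytia by microscopy.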

The subject of data set [8] is Influenza A virus. Kind of data set: Antiviral activity against Influenza A virus (A/Puerto Rico/8/34(H1N1)) infected in Kunming mouse assessed as pulmonary viral titer reduction at 10 mg/kg/day, po qd for 4 days measured on day 4 post last dose by crystal violet staining based plaque assay. The data set is classed as functional, organism-based. The note with it: A/Puerto Rico/8/1934(H1N1). The essentials: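 Female 4-week-old Kunming mice infected intranasally with PR8 (4 HAU/mouse). Oral gavage once daily began 2 h post-inoculation; placebo control. Mice euthanised on day 4; lungs homogenised in PBS and titrated by plaque assay on cell monolayers (agarose overlay, 3 days, crystal violet).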

Data set [9] is filed under the species Canis lupus familiaris. The experiment in a line: Inhibition of MAPK signaling-mediated nuclear import of viral RNP in MDCK cells infected with Influenza A virus (A/Puerto Rico/8/34(H1N1)) assessed as p38 phosphorylation at 5 uM preincubated with virus for 1 hr followed by viral infection after 4 hrs by Western blot method relative to control (reference value: 5.1). The data set is classed as cell-based. The essentials:
(§3)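 PR8 (MOI 1.0) pretreated with compound 1 h at 37 °C, then MDCK cells were kept in infecting medium with 5 or 10 μM for 4 h; ribavirin 50 μg/mL as comparator. Lysates were immunoblotted for phospho-ERK1/2, p38, NF-κB or Akt, with β-actin/GAPDH loading controls and AP/NBT-BCIP detection. Densitometry was normalised to uninfected cells (= 1.0); n = 3.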

For data set [10], the species on record is Canis lupus familiaris. Kind of data set: Inhibition of MAPK signaling-mediated nuclear import of viral RNP in MDCK cells infected with Influenza A virus (A/Puerto Rico/8/34(H1N1)) assessed as p38 phosphorylation at 10 uM preincubated with virus for 1 hr followed by viral infection after 4 hrs by Western blot method relative to control (reference value: 5.1). The data set is classed as cell-based. The essentials:
as §3

The species entered for data set [11] is Canis lupus familiaris. Kind of data set: Inhibition of NFkappaB activation-mediated viral RNA synthesis in MDCK cells infected with Influenza A virus (A/Puerto Rico/8/34(H1N1)) assessed as NF-kB phosphorylation level at 5 uM preincubated with virus for 1 hr followed by viral infection measured after 4 hrs by Western blot method relative to control (reference value: 1.8). The data set is classed as cell-based. The essentials: as §3

The species entered for data set [12] is Canis lupus familiaris. Kind of data set: Inhibition of NFkappaB activation-mediated viral endocytosis in MDCK cells infected with Influenza A virus (A/Puerto Rico/8/34(H1N1)) assessed as Akt phosphorylation level at 5 uM preincubated with virus for 1 hr followed by viral infection measured after 4 hrs by Western blot method relative to control (reference value: 1.4). The data set is classed as cell-based. The essentials:
as §3

In data set [13] the test system is Influenza A virus. Kind of data set: Antiviral activity against Influenza A virus (A/Puerto Rico/8/34(H1N1)) infected in Kunming mouse assessed as survival rate at 10 mg/kg/day, po qd for 7 days measured on day 14 post infection (reference value: 30%). The data set is classed as functional. As to conditions: A/Puerto Rico/8/1934(H1N1).
The subject of data set [14] is Influenza A virus. Kind of data set: Antiviral activity against Influenza A virus (A/Puerto Rico/8/34(H1N1)) infected in A549 cells assessed as reduction in nuclear import of viral RNP by measuring colocalization with viral NP in cytoplasm at 10 uM preincubated with virus at 37 degC for 1 hr followed by viral adsorption at 4 degC for 1 hr and subsequent infection in A549 cells measured at 2 to 4 hrs post infection by confocal microscopic method. The data set is classed as functional, cell-based. The note with it: A/Puerto Rico/8/1934(H1N1). The essentials:
as §1

Turning to `O=C(Nc1ccccc1Nc1c2ccccc2nc2c1[nH]c1ccccc12)c1cccc(B(O)O)c1`, the selectivity ratio in [1] came to 27.9. Also, the outcome in [2], in [5], in data set [8] and in [14] was Active. The Activity entry in data set [3] and in [4] was “Dose-dependent effect” in each case. The half-maximal inhibitory concentration (IC50) in data set [3] came to 2200 nM; in [4], 3000 nM. The result in data set [6] was inactive. Further, the inhibition result in [7] was “inactive”. In addition, the fold change (FC) in data set [9] was found to be 3.3; in [10], 2.5; in data set [11] it was 0.9; in data set [12], 1.2. Besides, the survival at 10 mg/kg/day in data set [13] came to 90%.
